Screens from PubChem BioAssay.
Hits are enriched below; roughly 1.4% of the tested compounds scored in any of these assays.
NR2E3 ag-1: human photoreceptor-specific nuclear receptor agonism; hit rate 0.35% among 360,000; CHO-S Gal4-NCOR/VP16-NR2E3 two-hybrid, luciferase; inhibition of corepressor binding, % at 3.98 µM; Q9Y5X4;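 active = inhibition above the mean of all tested compounds plus 3 SD, cut at about 70% in these data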;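 note: 0% = DMSO with NR2E3 transfected cells and 100% = cells lacking NR2E3 construct; higher means lower luciferase signal from less NR2E3 corepressor binding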
Target sequence (Q9Y5X4 whole entry, looked up, the tested form may be a part): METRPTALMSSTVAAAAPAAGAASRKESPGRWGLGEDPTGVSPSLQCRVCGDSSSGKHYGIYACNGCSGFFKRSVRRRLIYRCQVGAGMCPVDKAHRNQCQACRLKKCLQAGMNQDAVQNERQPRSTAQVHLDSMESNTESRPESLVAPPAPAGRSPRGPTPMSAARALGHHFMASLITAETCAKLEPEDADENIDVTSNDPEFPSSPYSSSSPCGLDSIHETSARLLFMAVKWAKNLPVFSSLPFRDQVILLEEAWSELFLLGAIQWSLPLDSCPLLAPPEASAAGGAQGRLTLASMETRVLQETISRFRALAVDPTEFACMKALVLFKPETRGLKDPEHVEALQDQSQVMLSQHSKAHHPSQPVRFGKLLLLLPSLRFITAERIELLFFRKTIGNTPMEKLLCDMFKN
NR2E3 ag-2: activates human photoreceptor nuclear receptor NR2E3 | GST-NR2E3/biotin-RetCOR TR-FRET, 1536-well | inhibition of corepressor binding, % at 4.78 µM | hit rate 0.12% among 320,000 | Q9Y5X4;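 active = percent inhibition above the cutoff of mean plus 3 SD of all tested compounds, set per screening campaign, cut at about 20% in these data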;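 note: 0% = DMSO wells and 100% = biotin wells as full block of FRET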
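Material – GST-tagged NR2E3 plus biotinylated RetCOR corepressor · Quantity – NR2E3 fusion 1.35 nM · Times – 5 h incubation at 4 °C · Medium – pH 7.5 Tris-based buffer · Technique – TR-FRET, Eu(K)-anti-GST donor, streptavidin-D2 acceptor, ex 340, em 617/671 nm · Benchmarks – high control biotin, low control 0.6% DMSO · Format – 1536-well plates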
NR1D1 modulator: Rev-erb alpha (human) modulation; P20393; Rev-erbα–FITC-DNA binding, fluorescence polarization, 90 min; activity, % at 10 µM; AID 1259318; hit rate 0.79% among 370,000;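 active = activity above about 14%, limit read from the data; passing the limit was not always enough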;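 note: 0% = DMSO wells with 35 nM protein and 100% = DMSO wells with 750 nM protein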
PG9 Ab binder: small molecules binding HIV-1 gp120 antibody PG9 | TR-FRET gp120-PG9 antibody binding | inhibition, % at 6.7 µM | hit rate 0.43% among 360,000; in the data active = inhibition above about 8.5%
PG9 binder conf: PG9 antibody binding, confirmed | inhibition, % at 6.7 µM | hit rate 90% among 1,500 | shares compounds with PG9 Ab binder | AID 651571 | TR-FRET PG9 antibody binding, biochemical; in the data active = inhibition above about 9%
PGV04 Ab binding: binds control antibody PGV04 in PG9 binder counter-screen. shares compounds with PG9 Ab binder. TR-FRET PGV04 antibody-gp120 binding, biochemical. inhibition, % at 6.7 µM. hit rate 95% among 1,500. AID 651604; in the data active = inhibition above about 9.5%
PG9 binder DR: PG9 antibody binding, dose response. shares compounds with PG9 Ab binder. AID 651848. IC50, µM. TR-FRET PG9 antibody-gp120 binding inhibition. 95 tested, under 10 active; in the data active = IC50 below about 10 µM
PGV04 binding DR: binds control antibody PGV04 in PG9 counter-screen; shares compounds with PG9 Ab binder; TR-FRET binding to control antibody PGV04; IC50, µM; hit rate 20% among 95; AID 651937
PG126 binding DR: counter-screen for PG9 binders: binding to control antibody PG126; shares compounds with PG9 Ab binder; TR-FRET binding to antibody PG126, counterscreen; IC50, µM; hit rate 20% among 95
Rev-erbA confirm: confirmation of modulators of human Rev-erb alpha DNA binding; shares compounds with NR1D1 modulator; Rev-erb alpha FITC-DNA binding, fluorescence polarization, 90 min; activation, % at 25 µM; hit rate 61% among 3,000; AID 1259319;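 active = activation at or above a set limit, or at least 3 SD above the negative control mean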;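 note: 0% = 35 nM protein with DMSO and 100% = 750 nM protein high control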
RORg DNA counter: affects RORgamma DNA binding in a Rev-erb alpha counter-screen; hit rate 8% among 910; purified RORgamma protein-FITC-DNA binding, fluorescence polarization; IC50, µM; AID 1259320; shares compounds with NR1D1 modulator;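 active = Compounds whose fitted half-maximal concentration for disrupting protein-DNA binding is below 10 micromolar; the record names Rev-erb in its text, so the target is in doubt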
Starred values were filed as active, the others as inactive; i = inactive; · = not tested or not shown. Cut-off read from the data, not from the text of the source, unless noted: active = IC50 below about 9 µM; inactive = the rest.

SMILES	NR2E3 ag-1	NR2E3 ag-2	NR1D1 modulator	PG9 Ab binder	PG9 binder conf	PGV04 Ab binding	Rev-erbA confirm	others
COc1ccc(C2CC(O)(c3ccccc3)Oc3cc(OC)c(OC)c(OC)c32)cc1 (stereo unspecified)	4	2	-2	-2	·	·	·
N#Cc1c(C(F)(F)F)cc(-c2ccc(Cl)cc2)[nH]c1=O	3	5	-1	-1	·	·	·
O=C(OC12CCCN(C1)/C(=C/c1ccccc1)C2)c1ccc(F)cc1 (stereo unspecified)	·	·	7	·	·	·	·
O=C(Nc1cccc(C(F)(F)F)c1)c1cccc2c(-c3cccnc3)coc12	-59	·	·	·	·	·	·
CC(=O)c1cccc(Nc2nc(-c3ccccc3)nc3ccccc23)c1	-1	3	26*	36*	12*	22*	8
CC(=O)c1ccc(N2CCN(S(=O)(=O)c3cc4c(cc3C)NC(=O)CO4)CC2)cc1	-5	-9	31*	37*	33*	48*	23*
CC(C)c1ccc(-c2cc(C(=O)N3CCOCC3)c3cc(Br)ccc3n2)cc1	-42	4	63*	17*	30*	36*	28*
N#Cc1c(N)nc(SCC(=O)NCCc2ccccc2)c(C#N)c1-c1cccs1	-4	17	52*	40*	38*	62*	43*	RORg DNA counter=>40
CCOC(=O)c1cc2sc(C)cc2n1CC(=O)NCc1ccc(F)cc1	-19	2	27*	59*	49*	75*	11
COC(=O)CSc1nc(C)c(C(=O)Nc2ccccc2C)c(-c2ccc(Cl)cc2)c1C#N	-17	-1	26*	9.1*	7	16*	11
COc1ccc(C)cc1Nc1nc(-c2ccccc2O)nc2ccccc12	2	0	83*	11*	3	5	59*	RORg DNA counter=i
COc1cccc(NC(=O)C2(C)CCN2C(=O)Cc2ccc(C(C)C)cc2)c1 (stereo unspecified)	-3	·	-7	-1	·	·	·
COc1ccc(NC(=O)c2sc3cc(C(F)(F)F)cnc3c2-c2cccs2)cc1	2	0	112*	9.6*	18*	71*	73*	RORg DNA counter=>40
CCOC(=O)c1sc(=NC(=O)c2ccc(C)cc2)n(C)c1C	-106	-3	20*	22*	22*	53*	9
CCc1cccc(NC(=O)c2ccc(Cn3c(=O)[nH]c4ccsc4c3=O)cc2)c1	-26	12	55*	25*	29*	40*	60*	RORg DNA counter=i
CCN(c1ccc(NC(=O)CCc2nc3sc4c(c3c(=O)[nH]2)CCCC4)cc1)C(C)C	-1	0	-6	0	·	·	·
CC[C@@H]1OC(=O)C[C@@H](O)[C@H](C)[C@@H](O[C@@H]2O[C@H](C)[C@@H](O)[C@H](N(C)C)[C@H]2O)[C@@H](CCN2C[C@H](C)C[C@H](C)C2)C[C@@H](C)C(=O)/C=C/C(C)=C\[C@@H]1CO[C@@H]1O[C@H](C)[C@@H](O)[C@@H](OC)[C@H]1OC	·	·	-5	·	·	·	·
CC1(C)O[C@@H]2CC3C4C[C@H](F)C5=CC(=O)C=C[C@]5(C)[C@@]4(F)[C@@H](O)C[C@]3(C)[C@]2(C(=O)CO)O1 (stereo partly specified)	·	·	-1	·	·	·	·
COC(=O)c1c(NC(=O)c2ccn(C)n2)sc2c1CCC2	-4	3	20*	9.0*	7	13*	-5
O=C(O)c1cccc(N2C(=O)c3cccc4c(Cl)ccc(c34)C2=O)c1	1	6	0	0	·	·	·
O=C(NCCc1ccccc1)OCc1cn(Cc2ccc(C(F)(F)F)cc2)nn1	·	·	-5	·	·	·	·
CCC(C)n1c(=O)c(C(=O)Nc2ccccc2S(N)(=O)=O)c(O)c2ccccc21 (stereo unspecified)	-58	0	54*	14*	14*	23*	31*
COc1ccc(-c2c(Sc3ccccc3)c3cc(-c4ccc5c(c4)OCO5)ccc3n2C)cc1	-28	·	20*	37*	88*	57*	-34	PG9 binder DR=2.9*;PGV04 binding DR=2.1*;PG126 binding DR=2.1*
O=C(Cn1c(=S)[nH]c2ccccc2c1=O)N1CCc2ccccc2C1	-11	-3	35*	32*	33*	51*	23*
COC(=O)c1sc(NC(=O)c2c(OC)cccc2OC)c(C#N)c1C	-11	6	26*	14*	20*	29*	29*
SMILES	NR2E3 ag-1	NR2E3 ag-2	NR1D1 modulator	PG9 Ab binder	PG9 binder conf	PGV04 Ab binding	Rev-erbA confirm	others
O=C(OC12CCCN(C1)/C(=C/c1ccccc1)C2)c1ccc(Cl)cc1 (stereo unspecified)	·	·	0	·	·	·	·
O=C(C1CCCN(S(=O)(=O)c2ccccc2F)C1)N1CCN(Cc2ccccc2)CC1 (stereo unspecified)	·	·	-4	·	·	·	·
COc1ccc(Br)cc1-c1nc2c(c(=O)[nH]c(=O)n2Cc2ccccc2)n1C	-19	1	92*	45*	69*	20*	52*	PG9 binder DR=9.5*;PGV04 binding DR=5.1*;PG126 binding DR=5.7*;RORg DNA counter=>40
Brc1ccccc1OCCCCn1cnc2ccccc21	29	-3	8	2	·	·	·
CCc1ccccc1NC(=O)COc1ccc2oc(-c3ccc(OC)cc3)cc(=O)c2c1	0	0	27*	18*	78*	48*	0	PG9 binder DR=>67;PGV04 binding DR=3.7*;PG126 binding DR=3.6*
COc1ccc(-c2cc(-c3ccccc3)c(C#N)c(SCC(=O)Nc3ncc(C)s3)n2)cc1	-2	3	26*	27*	6	10*	42*	RORg DNA counter=>40
Cc1cccc(NC(=O)C2CCCN(S(=O)(=O)c3cccc4nsnc34)C2)c1 (stereo unspecified)	-3	6	155*	65*	64*	58*	79*	PG9 binder DR=4.3*;PGV04 binding DR=3.9*;PG126 binding DR=4.3*;RORg DNA counter=>40
O=[N+]([O-])c1ccc(O)c2cccnc12	8	-5	4	-3	·	·	·
CCOc1ccc(NC(=O)Nc2ccc3nsnc3c2)cc1	-31	-4	-3	-1	·	·	·
CC(C(=O)Nc1cccnc1)c1ccc([N+](=O)[O-])cc1 (stereo unspecified)	5	2	2	-2	·	·	·
COc1ccc(CNC(=O)CCCn2c(=S)[nH]c3cc4c(cc3c2=O)OCO4)cc1	-5	6	56*	26*	17*	21*	36*	RORg DNA counter=>40
CCOc1ccc(CC(=O)Nc2sc(Cc3ccccc3)cc2C(N)=O)cc1OCC	-1	-2	69*	55*	14*	21*	43*	RORg DNA counter=2.5*
N#Cc1ccc(-c2ccc3c(c2)OCO3)nc1SCC(=O)OCc1ccccc1	-20	-4	24*	13*	14*	29*	19*
CC(=O)Nc1ccc(C(=O)CSc2cc(C)c3cccc(C)c3n2)cc1	-12	1	37*	17*	23*	48*	30*
CC(=O)c1cc(C#N)c(NCc2cc(-c3ccccc3)no2)nc1C	1	-3	26*	-1	·	·	18*
COc1cc2cc(Br)cc(Br)c2nc1C	-9	19	37*	47*	40*	54*	22*
